Key:
Mus musculus [1] = experiment: The compound was evaluated for the mouse active Arthus (MAA) reaction activity for an ip dose of 150 mg/kg in mouse; type: functional; conditions: route intraperitoneal
Procedure, shortened: (§1)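 CD-1 mice were sensitized ip with a 1:1 Freund's complete adjuvant emulsion containing BSA in saline, 5 weeks before challenge. Compound was suspended in 1% Na CMC in pyrogen-free saline and given as one ip or oral dose 1 h before skin challenge with BSA. Screening doses were 150 mg/kg ip and 300 mg/kg po, with some at 75 or 50 mg/kg ip. Lesions were excised 3.5 h after challenge and weighed against controls.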

Cavia porcellus [2] = experiment: The compound was evaluated for the delayed hypersensitivity skin reaction (DHSR) activity after subcutaneous administration; 0/0
Cavia porcellus [3] = experiment: Tested in delayed hypersensitivity skin reaction (DHSR) after subcutaneous administration, activity reported as percent inhibition of erythema/induration of lesion; 14/42; type: functional
[4] = Acute toxicity as LD50 value was determined in mice administered intraperitoneally; type: organism-based; conditions: mouse, in vivo, ip
Mus musculus [5] = organism: Mus musculus; experiment: The compound was evaluated for the mouse active Arthus (MAA) reaction activity expressed as inhibitory dose.; type: functional; conditions: read-out: ID50 (the source's name); procedure, shortened: as §1
Mus musculus [6] = experiment: Mouse active Arthus (MAA) reaction activity was determined for an ip dose of 150 mg/kg in mouse; type: functional; conditions: route intraperitoneal
[7] = Therapeutic ratio was determined for intraperitoneal administration; type: ADME; conditions: ip; read-out: TR
Cavia porcellus [8] = experiment: Tested in delayed hypersensitivity skin reaction (DHSR) after subcutaneous administration, activity reported as percent inhibition of erythema/induration of lesion; 24/41; type: functional
Procedure, shortened: (§2)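 Male Hartley guinea pigs were sensitized with Mycobacterium tuberculosis in Freund's incomplete adjuvant, injected into each hind footpad and subcutaneously at the neck. After 3 weeks, 1.2 μg PPD was given intradermally. Compound in sesame oil was given sc, 3 animals per group, 30 min before and 5 h after PPD; screening dose 50 mg/kg.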

[9] = Acute toxicity as LD50 value was determined in mice administered orally; type: organism-based; conditions: mouse, in vivo, po
Mus musculus [10] = experiment: The compound was evaluated for the mouse active Arthus (MAA) reaction activity expressed as inhibitory dose after ip administration; type: functional; conditions: read-out: ID50 (the source's name); procedure, shortened: as §1
Mus musculus [11] = experiment: The compound was evaluated for the mouse active Arthus (MAA) reaction activity expressed as inhibitory dose after oral administration; type: functional; conditions: read-out: ID50 (the source's name); procedure, shortened: as §1
Mus musculus [12] = experiment: Inhibition of Mouse active Arthus (MAA) reaction activity was determined for peroral dose of 300 mg/kg in mouse; 41-60%; type: functional; conditions: route oral
[13] = Therapeutic ratio was determined for peroral administration; conditions: po; read-out: TR
Cavia porcellus [14] = experiment: Tested in delayed hypersensitivity skin reaction (DHSR) after subcutaneous administration, activity reported as percent inhibition of erythema/induration of lesion; 7/6; type: functional; procedure, shortened: as §2
Mus musculus [15] = experiment: The compound was evaluated for the mouse active Arthus (MAA) reaction activity for peroral dose of 300 mg/kg in mouse; 31-40%; type: functional; conditions: route oral; procedure, shortened: as §1
Cavia porcellus [16] = experiment: Tested in delayed hypersensitivity skin reaction (DHSR) after subcutaneous administration, activity reported as percent inhibition of erythema/induration of lesion; 16/52; type: functional
Mus musculus [17] = experiment: Inhibition of Mouse active Arthus (MAA) reaction activity was determined for peroral dose of 300 mg/kg in mouse; 31-40%; type: functional; conditions: route oral
Mus musculus [18] = experiment: Inhibition of Mouse Active Arthus reaction following 150 mg/Kg i.p.; 41-60% inhibition.; type: functional; conditions: Mus musculus, ip
Cavia porcellus [19] = experiment: Tested in delayed hypersensitivity skin reaction (DHSR) after subcutaneous administration, activity reported as percent inhibition of erythema/induration of lesion; 9/32; type: functional; procedure, shortened: as §2
Mus musculus [20] = experiment: The compound was evaluated for the mouse active Arthus (MAA) reaction activity for an ip screening dose of 50 mg/kg; type: functional; conditions: route intraperitoneal; procedure, shortened: as §1
Cavia porcellus [21] = experiment: Tested in delayed hypersensitivity skin reaction (DHSR) after subcutaneous administration, activity reported as percent inhibition of erythema/induration of lesion; 15/0; type: functional
Cavia porcellus [22] = experiment: Tested in delayed hypersensitivity skin reaction (DHSR) after subcutaneous administration, activity reported as percent inhibition of erythema/induration of lesion; 12/45; type: functional
Mus musculus [23] = experiment: Inhibition of Mouse active Arthus (MAA) reaction activity was determined for peroral dose of 300 mg/kg in mouse; type: functional; conditions: route oral
Cavia porcellus [24] = experiment: Tested in delayed hypersensitivity skin reaction (DHSR) after subcutaneous administration, activity reported as percent inhibition of erythema/induration of lesion; 4/6; type: functional; procedure, shortened: as §2
Mus musculus [25] = experiment: Inhibition of Mouse active Arthus (MAA) reaction activity was determined for an ip dose of 150 mg/kg in mouse; 21-30%; type: functional; conditions: route intraperitoneal
Cavia porcellus [26] = experiment: Tested in delayed hypersensitivity skin reaction (DHSR) after subcutaneous administration, activity reported as percent inhibition of erythema/induration of lesion; 15/42; type: functional
Mus musculus [27] = experiment: The compound was evaluated for the mouse active Arthus (MAA) reaction activity for an ip dose of 150 mg/kg in mouse; 31-40%; type: functional; conditions: route intraperitoneal; procedure, shortened: as §1
Cavia porcellus [28] = experiment: Tested in delayed hypersensitivity skin reaction (DHSR) after subcutaneous administration, activity reported as percent inhibition of erythema/induration of lesion; 14/11; type: functional
Cavia porcellus [29] = experiment: Tested in delayed hypersensitivity skin reaction (DHSR) after subcutaneous administration, activity reported as percent inhibition of erythema/induration of lesion; 0/8; type: functional
[30] = The acute toxicity as LD50 value was determined in mice for intraperitoneally administration; type: organism-based; conditions: mouse, in vivo, ip
Mus musculus [31] = experiment: Mouse active Arthus (MAA) reaction activity was determined for an oral dose of 300 mg/kg administration in mouse; 21-30%; type: functional
Rattus norvegicus [32] = experiment: Carrageenan-induced edema was determined after intraperitoneal administration; conditions: ip, read-out: ID50 (the source's name)
Rattus norvegicus [33] = experiment: Carrageenan-induced edema was determined after oral administration of a dose of; conditions: read-out: ID50 (the source's name)
Rattus norvegicus [34] = experiment: Adjuvant-induced arthritis was determined for a dose of 75 mg/kg oral administration
Rattus norvegicus [35] = experiment: Adjuvant-induced arthritis was determined for a dose of 150 mg/kg administered orally; conditions: po
Rattus norvegicus [36] = experiment: Adjuvant-induced arthritis was determined for a dose of 75 mg/kg intraperitoneal administration; conditions: ip
Rattus norvegicus [37] = experiment: Adjuvant-induced arthritis was determined for a dose of 150 mg/kg administered intraperitoneally; conditions: ip
Cavia porcellus [38] = experiment: Delayed hypersensitivity skin reaction (DHSR) activity was determined after a dose of 50 mg/kg; 6/15
Cavia porcellus [39] = experiment: The compound was evaluated for the delayed hypersensitivity skin reaction (DHSR) activity after subcutaneous administration; 23/37
Cavia porcellus [40] = experiment: Tested in delayed hypersensitivity skin reaction (DHSR) after subcutaneous administration, activity reported as percent inhibition of erythema/induration of lesion; 24/32; type: functional; procedure, shortened: as §2

## CN1CCN(CCCN2N=C3/C(=C/c4ccc([S+](C)[O-])cc4)COCC3C2c2ccc([S+](C)[O-])cc2)CC1.O=C(O)/C=C\C(=O)O (stereo unspecified)
Mus musculus [1]
  inhibition in vivo at 150 mg/kg: < 20%
Cavia porcellus [2]
  Activity: 0

## Cc1ccccc1/C=C1\CS(=O)(=O)CC2C1=NN(CCCN1CCN(C)CC1)C2c1ccccc1C.O=C(O)/C=C\C(=O)O (stereo unspecified)
Cavia porcellus [3]
  Activity: 14
[4]
  LD50: 130 mg/kg
Mus musculus [5]
  ED50: < 37.5 mg/kg
Mus musculus [6]
  inhibition in vivo at 150 mg/kg: > 60%
[7]
  selectivity ratio: < 3.5

## Cc1ccccc1/C=C1\CSCC2C1=NN(CCCN1CCN(C)CC1)C2c1ccccc1C.O=C(O)/C=C\C(=O)O (stereo unspecified)
Cavia porcellus [8]
  Activity: 24
[4]
  LD50: 170 mg/kg
[9]
  LD50: > 1200 mg/kg
Mus musculus [10]
  ED50: 30 mg/kg
Mus musculus [11]
  ED50: 225 mg/kg
Mus musculus [12]
  inhibition in vivo at 300 mg/kg: 41%
Mus musculus [6]
  inhibition in vivo at 150 mg/kg: > 60%
[7]
  selectivity ratio: 5.7
[13]
  selectivity ratio: > 5.3

## CN1CCN(CCCN2N=C3/C(=C/c4ccccc4)CS(=O)(=O)CC3C2c2ccccc2)CC1.O=C(O)/C=C\C(=O)O (stereo unspecified)
Cavia porcellus [14]
  Activity: 7
Mus musculus [15]
  inhibition in vivo at 300 mg/kg: 31%
Mus musculus [1]
  inhibition in vivo at 150 mg/kg: > 60%

## Cc1ccc(/C=C2\CSCC3C2=NN(CCCN2CCN(C)CC2)C3c2ccc(C)cc2)cc1.O=C(O)/C=C\C(=O)O (stereo unspecified)
Cavia porcellus [16]
  Activity: 16
Mus musculus [10]
  ED50: 58 mg/kg
Mus musculus [17]
  inhibition in vivo at 300 mg/kg: 31%
Mus musculus [18]
  inhibition in vivo at 150 mg/kg: 41%

## CN1CCN(CCCN2N=C3/C(=C/c4ccccc4)COCC3C2c2ccccc2)CC1.O=C(O)/C=C\C(=O)O (stereo unspecified)
Cavia porcellus [19]
  Activity: 9
Mus musculus [20]
  inhibition in vivo at 50 mg/kg: > 60%

## CC(C)(C)c1ccc(/C=C2\CS(=O)(=O)CC3C2=NN(CC2CC2)C3c2ccc(C(C)(C)C)cc2)cc1 (stereo unspecified)
Cavia porcellus [21]
  Activity: 15

## CCCN1N=C2/C(=C/c3ccc(OC)cc3)CSCC2C1c1ccc(OC)cc1 (stereo unspecified)
Cavia porcellus [22]
  Activity: 12
Mus musculus [18]
  inhibition in vivo at 150 mg/kg: 41%
Mus musculus [23]
  inhibition in vivo at 300 mg/kg: < 20%

## OCCN1N=C2/C(=C/c3ccccc3)CSCC2C1c1ccccc1 (stereo unspecified)
Cavia porcellus [24]
  Activity: 4
Mus musculus [25]
  inhibition in vivo at 150 mg/kg: 21%

## CCCn1nc(-c2ccc(OC)cc2)c2c1/C(=C/c1ccc(OC)cc1)CSC2
Cavia porcellus [26]
  Activity: 15
Mus musculus [27]
  inhibition in vivo at 150 mg/kg: 31%

## Cc1ccc(/C=C2\CS(=O)(=O)CC3C2=NN(CC(F)(F)F)C3c2ccc(C)cc2)cc1 (stereo unspecified)
Cavia porcellus [28]
  Activity: 14
Mus musculus [18]
  inhibition in vivo at 150 mg/kg: 41%
Mus musculus [23]
  inhibition in vivo at 300 mg/kg: < 20%

## O=S1(=O)C/C(=C\c2ccc(Cl)cc2)C2=NN(c3ccccc3)C(c3ccc(Cl)cc3)C2C1 (stereo unspecified)
Cavia porcellus [29]
  Activity: 0

## CC(=O)N1N=C2/C(=C/c3cccc(C(F)(F)F)c3)CS(=O)(=O)CC2C1c1cccc(C(F)(F)F)c1 (stereo unspecified)
[4]
  LD50: > 3200 mg/kg
[9]
  LD50: > 7200 mg/kg
[30]
  LD50: > 4000 mg/kg
Mus musculus [10]
  ED50: 112 mg/kg
Mus musculus [11]
  ED50: > 600 mg/kg
Mus musculus [18]
  inhibition in vivo at 150 mg/kg: 41%
Mus musculus [31]
  inhibition in vivo at 300 mg/kg: 21%
[7]
  selectivity ratio: 24
Rattus norvegicus [32]
  ED50: > 150 mg/kg
Rattus norvegicus [33]
  ED50: > 200 mg/kg
Rattus norvegicus [34]
  inhibition in vivo at 75 mg/kg: 0%
Rattus norvegicus [35]
  inhibition in vivo at 150 mg/kg: 7%
Rattus norvegicus [36]
  inhibition in vivo at 75 mg/kg: 22%
Rattus norvegicus [37]
  inhibition in vivo at 150 mg/kg: 31%
Cavia porcellus [38]
  Activity: 6

## C(=C1/CSCC2C1=NNC2c1ccccc1)/c1ccccc1 (stereo unspecified)
Mus musculus [18]
  inhibition in vivo at 150 mg/kg: 41%
Cavia porcellus [39]
  Activity: 23

## CCCN1N=C2/C(=C/c3ccc(Cl)cc3)CS(=O)(=O)CC2C1c1ccc(Cl)cc1 (stereo unspecified)
Cavia porcellus [40]
  Activity: 24
Mus musculus [18]
  inhibition in vivo at 150 mg/kg: 41%
